Results reported in ChEMBL document CHEMBL4145441, “Discovery of N-(5-((5-chloro-4-((2-(isopropylsulfonyl)phenyl)amino)pyrimidin-2-yl)amino)-4-methoxy-2-(4-methyl-1,4-diazepan-1-yl)phenyl)acrylamide (CHMFL-ALK/EGFR-050) as a potent ALK/EGFR dual kinase inhibitor capable of overcoming a variety of ALK/EGFR associated drug resistant mutants in NSCLC” (Eur J Med Chem, 2017).
The source made the active and inactive calls. The rule behind the calls is not given here.

Columns and labels:
NCI-H3122 [1] = assay: Antitumor activity against human NCI-H3122 cells xenografted in nu/nu mouse assessed as tumor growth inhibition at 10 mg/kg, po qd administered for 28 days; format: functional; conditions: 672 h, read-out: TGI
[2] = target: T1, ALK tyrosine kinase receptor (Homo sapiens, UniProt Q9UM73); assay: Inhibition of ALK phosphorylation at Tyr1604 residue in human NCI-H3122 cells harboring EML4-fused ALK at 100 nM after 2 hrs by immunoblot method; format: cell-based
Target sequence in this assay (Q9UM73 19-1620 limits assumed): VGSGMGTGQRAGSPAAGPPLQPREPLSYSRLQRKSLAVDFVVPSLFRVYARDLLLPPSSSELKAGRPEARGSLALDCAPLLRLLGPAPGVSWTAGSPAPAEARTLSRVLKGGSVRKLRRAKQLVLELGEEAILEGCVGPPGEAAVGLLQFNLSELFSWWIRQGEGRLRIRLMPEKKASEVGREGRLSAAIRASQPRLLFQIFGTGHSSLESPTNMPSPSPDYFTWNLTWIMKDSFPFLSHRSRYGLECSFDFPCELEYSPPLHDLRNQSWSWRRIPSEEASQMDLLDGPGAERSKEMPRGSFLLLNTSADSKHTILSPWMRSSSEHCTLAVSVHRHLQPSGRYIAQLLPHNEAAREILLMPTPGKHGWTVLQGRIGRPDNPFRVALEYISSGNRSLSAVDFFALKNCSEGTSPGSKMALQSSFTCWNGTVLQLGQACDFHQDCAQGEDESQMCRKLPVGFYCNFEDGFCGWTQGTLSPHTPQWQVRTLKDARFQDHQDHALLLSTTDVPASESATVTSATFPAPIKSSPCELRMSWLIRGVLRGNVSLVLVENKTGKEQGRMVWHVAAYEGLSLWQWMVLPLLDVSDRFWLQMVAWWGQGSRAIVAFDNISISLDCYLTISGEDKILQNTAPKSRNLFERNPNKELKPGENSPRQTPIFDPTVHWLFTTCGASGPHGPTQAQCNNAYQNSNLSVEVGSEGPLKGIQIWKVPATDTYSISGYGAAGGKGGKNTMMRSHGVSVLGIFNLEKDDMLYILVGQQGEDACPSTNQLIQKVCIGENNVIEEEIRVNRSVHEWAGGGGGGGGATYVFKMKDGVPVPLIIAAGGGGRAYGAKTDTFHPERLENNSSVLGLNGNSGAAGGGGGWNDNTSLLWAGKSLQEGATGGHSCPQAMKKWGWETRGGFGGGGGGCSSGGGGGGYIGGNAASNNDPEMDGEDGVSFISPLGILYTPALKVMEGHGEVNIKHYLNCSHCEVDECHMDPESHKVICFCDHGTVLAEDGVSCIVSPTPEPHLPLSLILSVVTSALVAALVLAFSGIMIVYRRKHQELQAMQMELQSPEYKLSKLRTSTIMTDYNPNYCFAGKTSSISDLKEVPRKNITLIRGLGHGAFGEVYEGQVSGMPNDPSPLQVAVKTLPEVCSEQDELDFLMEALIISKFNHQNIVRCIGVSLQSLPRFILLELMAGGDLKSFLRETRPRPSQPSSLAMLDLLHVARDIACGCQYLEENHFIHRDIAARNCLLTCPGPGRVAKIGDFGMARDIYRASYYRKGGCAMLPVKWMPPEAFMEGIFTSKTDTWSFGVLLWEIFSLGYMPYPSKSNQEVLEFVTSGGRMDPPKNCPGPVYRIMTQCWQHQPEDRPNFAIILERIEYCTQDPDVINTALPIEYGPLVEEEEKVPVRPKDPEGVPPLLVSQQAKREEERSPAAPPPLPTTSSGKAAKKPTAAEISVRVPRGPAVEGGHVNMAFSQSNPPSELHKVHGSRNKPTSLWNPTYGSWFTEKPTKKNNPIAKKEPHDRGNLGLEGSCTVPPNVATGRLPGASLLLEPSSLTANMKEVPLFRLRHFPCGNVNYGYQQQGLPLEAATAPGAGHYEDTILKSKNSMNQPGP

[3] = Antiproliferative activity against CHO cells after 72 hrs by CellTiter-Glo assay; format: cell-based, Cricetulus griseus; conditions: chinese hamster
NCI-H2228 = assay: Antiproliferative activity against human NCI-H2228 cells harboring EML4-fused ALK varian3 after 72 hrs by CellTiter-Glo assay; format: functional; conditions: NCI-H2228, 72 h
[4] = target: T1, ALK tyrosine kinase receptor; assay: Inhibition of ALK in human NCI-H3122 cells harboring EML4-fused ALK assessed as reduction in ALK-induced ERK phosphorylation at Thr202/Tyr204 residues up to 3 uM after 2 hrs by immunoblot method; format: cell-based
Target sequence in this assay (Q9UM73 19-1620 limits assumed): as above

NCI-H1975 [5] = assay: Induction of apoptosis in human NCI-H1975 cells assessed as increase in cleaved caspase-3 expression level at 300 nM to 1 uM after 24 hrs by Western blot method; format: functional, cell-based
PC-9 = assay: Antiproliferative activity against human PC9 cells harboring EGFR del19 mutant after 72 hrs by CellTiter-Glo assay; format: functional; conditions: PC-9, 72 h
[6] = Half life in Sprague-Dawley rat at 10 mg/kg, po; format: ADME, organism-based; conditions: in vivo
How it was run: (§1)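 Rats dosed once intravenously at 1 mg/kg or orally at 10 mg/kg. Plasma exposure parameters derived: AUC0-t, AUC0-∞, MRT(0-t), Cmax, Tmax, T1/2 and oral bioavailability (F%). Values reported as mean ± spread.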

[7] = target: T1, ALK tyrosine kinase receptor; assay: Inhibition of recombinant human wild-type GST-tagged ALK expressed in Baculovirus expression system using Tyr 1 peptide as substrate after 1 hr by Z-LYTE assay
Target sequence in this assay (Q9UM73 whole entry, the tested form may be a part): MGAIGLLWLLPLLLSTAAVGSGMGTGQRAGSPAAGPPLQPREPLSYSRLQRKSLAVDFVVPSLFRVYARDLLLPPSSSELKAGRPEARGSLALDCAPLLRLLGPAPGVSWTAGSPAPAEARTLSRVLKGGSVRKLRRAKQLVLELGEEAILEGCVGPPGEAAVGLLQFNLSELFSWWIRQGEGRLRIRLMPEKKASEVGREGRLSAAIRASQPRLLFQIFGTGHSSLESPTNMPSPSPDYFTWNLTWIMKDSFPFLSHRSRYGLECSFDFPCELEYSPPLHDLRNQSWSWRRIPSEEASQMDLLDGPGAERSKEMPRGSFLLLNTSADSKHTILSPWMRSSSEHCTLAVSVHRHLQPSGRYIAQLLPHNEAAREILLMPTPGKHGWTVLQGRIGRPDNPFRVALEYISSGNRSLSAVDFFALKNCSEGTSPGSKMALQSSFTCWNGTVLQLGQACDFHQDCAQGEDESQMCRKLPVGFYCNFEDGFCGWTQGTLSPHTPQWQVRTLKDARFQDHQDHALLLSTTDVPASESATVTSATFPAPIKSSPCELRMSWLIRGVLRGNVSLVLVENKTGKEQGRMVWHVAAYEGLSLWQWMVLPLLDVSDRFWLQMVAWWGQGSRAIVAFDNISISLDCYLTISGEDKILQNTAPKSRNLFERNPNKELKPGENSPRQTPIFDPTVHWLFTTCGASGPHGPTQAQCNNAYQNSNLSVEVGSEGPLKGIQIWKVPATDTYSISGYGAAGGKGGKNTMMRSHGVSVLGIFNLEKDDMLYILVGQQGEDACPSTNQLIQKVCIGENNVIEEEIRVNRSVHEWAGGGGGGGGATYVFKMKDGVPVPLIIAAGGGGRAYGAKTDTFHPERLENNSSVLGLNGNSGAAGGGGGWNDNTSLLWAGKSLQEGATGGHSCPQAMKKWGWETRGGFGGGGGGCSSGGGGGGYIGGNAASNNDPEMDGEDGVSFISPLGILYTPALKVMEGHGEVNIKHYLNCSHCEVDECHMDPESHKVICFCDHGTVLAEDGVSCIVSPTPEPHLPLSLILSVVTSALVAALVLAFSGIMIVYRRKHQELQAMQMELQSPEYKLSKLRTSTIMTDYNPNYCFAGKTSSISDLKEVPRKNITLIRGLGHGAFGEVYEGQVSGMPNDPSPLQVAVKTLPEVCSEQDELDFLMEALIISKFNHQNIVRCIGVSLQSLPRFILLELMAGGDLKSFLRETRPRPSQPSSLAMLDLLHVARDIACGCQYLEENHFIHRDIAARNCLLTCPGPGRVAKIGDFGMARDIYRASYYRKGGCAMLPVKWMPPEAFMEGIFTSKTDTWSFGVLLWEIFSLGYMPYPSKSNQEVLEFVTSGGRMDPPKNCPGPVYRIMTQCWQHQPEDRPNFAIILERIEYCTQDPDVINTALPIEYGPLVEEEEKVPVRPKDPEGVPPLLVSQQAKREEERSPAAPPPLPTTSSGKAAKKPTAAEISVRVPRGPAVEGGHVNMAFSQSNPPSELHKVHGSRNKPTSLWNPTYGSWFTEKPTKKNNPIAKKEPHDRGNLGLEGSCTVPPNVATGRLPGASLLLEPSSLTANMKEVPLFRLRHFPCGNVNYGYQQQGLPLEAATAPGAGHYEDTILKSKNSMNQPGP

A549 = assay: Antiproliferative activity against human A549 cells harboring wild-type EGFR after 72 hrs by CellTiter-Glo assay; format: functional; conditions: A549, 72 h
NCI-H3122 [8] = assay: Induction of apoptosis in human NCI-H3122 cells assessed as increase in cleaved PARP expression level at 300 nM after 24 hrs by Western blot method; format: functional, cell-based
[9] = Cmax in Sprague-Dawley rat at 1 mg/kg, iv; format: ADME, organism-based; design: dose 1 mg/kg, route intravenous; conditions: in vivo; how it was run: as §1
NCI-H1975 [10] = assay: Antitumor activity against human NCI-H1975 cells xenografted in po dosed nu/nu mouse assessed as tumor growth inhibition administered for 21 days
[11] = target: Epidermal growth factor receptor (Homo sapiens, UniProt P00533, L858R/T790M); assay: Inhibition of recombinant human GST-tagged EGFR L858R/T790M mutant expressed in Baculovirus expression system using Tyr 4 peptide as substrate after 1 hr in presence of ATP by Z-LYTE assay
NCI-H1975 [12] = assay: Antitumor activity against human NCI-H1975 cells xenografted in po dosed nu/nu mouse assessed as decrease in cell proliferation administered for 21 days by Ki67 staining-based immunohistochemical analysis
[13] = AUC (0 to infinity) in Sprague-Dawley rat at 10 mg/kg, po; format: ADME, organism-based; design: dose 10 mg/kg, route oral, time infinity; conditions: in vivo; how it was run: as §1
[14] = target: T2, Epidermal growth factor receptor (Homo sapiens, UniProt P00533); assay: Inhibition of EGFR phosphorylation at Y1068 in human NCI-H1975 cells at 30 nM after 4 hrs by immunoblotting method; format: cell-based
T2 sequence (P00533 whole entry): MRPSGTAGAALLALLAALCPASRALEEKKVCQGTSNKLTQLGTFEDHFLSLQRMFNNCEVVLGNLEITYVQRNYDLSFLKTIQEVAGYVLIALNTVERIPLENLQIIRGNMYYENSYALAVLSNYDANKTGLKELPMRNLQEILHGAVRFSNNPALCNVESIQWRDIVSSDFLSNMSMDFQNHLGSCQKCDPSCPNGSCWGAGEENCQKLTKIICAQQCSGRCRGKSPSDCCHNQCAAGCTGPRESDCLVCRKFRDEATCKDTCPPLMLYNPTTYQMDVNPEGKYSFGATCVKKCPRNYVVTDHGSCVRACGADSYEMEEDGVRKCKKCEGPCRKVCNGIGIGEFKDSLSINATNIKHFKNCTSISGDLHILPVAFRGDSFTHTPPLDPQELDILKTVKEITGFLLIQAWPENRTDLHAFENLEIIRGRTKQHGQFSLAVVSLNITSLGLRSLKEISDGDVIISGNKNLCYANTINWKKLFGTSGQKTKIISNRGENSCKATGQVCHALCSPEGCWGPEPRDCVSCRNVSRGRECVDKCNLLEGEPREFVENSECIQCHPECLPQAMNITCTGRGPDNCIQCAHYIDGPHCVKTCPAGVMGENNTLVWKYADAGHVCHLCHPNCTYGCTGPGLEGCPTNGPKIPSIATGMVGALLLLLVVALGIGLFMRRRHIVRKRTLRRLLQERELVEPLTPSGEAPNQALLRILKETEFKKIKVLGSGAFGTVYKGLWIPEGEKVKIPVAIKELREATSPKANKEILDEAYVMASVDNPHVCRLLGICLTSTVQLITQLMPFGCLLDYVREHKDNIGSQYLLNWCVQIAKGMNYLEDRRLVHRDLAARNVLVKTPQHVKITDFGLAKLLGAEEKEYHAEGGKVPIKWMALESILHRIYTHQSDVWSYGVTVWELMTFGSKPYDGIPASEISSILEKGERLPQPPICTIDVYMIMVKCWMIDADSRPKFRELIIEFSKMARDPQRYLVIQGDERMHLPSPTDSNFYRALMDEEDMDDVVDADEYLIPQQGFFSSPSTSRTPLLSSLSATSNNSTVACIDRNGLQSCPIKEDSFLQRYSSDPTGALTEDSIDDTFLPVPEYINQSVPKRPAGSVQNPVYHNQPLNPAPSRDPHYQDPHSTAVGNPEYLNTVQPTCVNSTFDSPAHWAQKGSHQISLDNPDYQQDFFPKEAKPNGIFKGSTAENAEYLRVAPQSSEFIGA

[15] = target: T2, Epidermal growth factor receptor; assay: Inhibition of full length EGFR del19 mutant (unknown origin) expressed in mouse BAF3 cells assessed as decrease in cell proliferation after 72 hrs by CellTiter-Glo assay; format: cell-based
[16] = target: T2, Epidermal growth factor receptor; assay: Inhibition of EGFR phosphorylation at Y1068 in human A549 cells at 300 nM after 4 hrs by immunoblotting method; format: cell-based
[17] = target: ALK tyrosine kinase receptor (Homo sapiens, UniProt Q9UM73, C1156Y); assay: Inhibition of recombinant human N-terminal GST/His6-fused ALK C1156Y mutant expressed in Sf9 insect cells using Tyr 1 peptide as substrate after 1 hr by Z-LYTE assay
Sequence of ALK tyrosine kinase receptor (Homo sapiens, UniProt Q9UM73, C1156Y) (Q9UM73 19-1620 C1156Y limits assumed): as the sequence (Q9UM73 19-1620 limits assumed) above, with C1138Y counted along it

[18] = target: T2, Epidermal growth factor receptor; assay: Inhibition of EGFR in human A549 cells assessed as reduction in EGF-induced ERK phosphorylation at Thr202/Tyr204 residues up to 3 uM after 4 hrs by immunoblotting method; format: cell-based
[19] = Antiproliferative activity against CHL cells after 72 hrs by CellTiter-Glo assay; format: cell-based, Cricetulus griseus; conditions: chinese hamster
NCI-H3122 [20] = assay: Antitumor activity against human NCI-H3122 cells xenografted in nu/nu mouse assessed as tumor growth inhibition at 40 mg/kg, po qd administered for 28 days; format: functional; conditions: 672 h, read-out: TGI
[21] = target: T2, Epidermal growth factor receptor; assay: Inhibition of EGFR in human A549 cells assessed as reduction in EGF-induced eIF4E phosphorylation at Ser209 residue up to 3 uM after 4 hrs by immunoblotting method; format: cell-based
[22] = Oral bioavailability in Sprague-Dawley rat at 10 mg/kg; format: ADME, organism-based; conditions: in vivo
How it was run: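 Pharmacokinetics in rats given a single dose either intravenously at 1 mg/kg or orally at 10 mg/kg. Plasma parameters derived include AUC0-t, AUC0-∞, MRT(0-t), Cmax, Tmax, T1/2 and oral F (%).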

[23] = system: Epidermal growth factor receptor (Homo sapiens), P00533 [C797S]; assay: Inhibition of TEL-fused EGFR C797S mutant (unknown origin) expressed in mouse BAF3 cells assessed as decrease in cell proliferation after 72 hrs by CellTiter-Glo assay; format: cell-based

C=CC(=O)Nc1cc(Nc2ncc(Cl)c(Nc3ccccc3S(=O)(=O)C(C)C)n2)c(OC)cc1N1CCCN(C)CC1
inhibition in vivo at 10 mg/kg (NCI-H3122 [1]): 10.8%
inhibition [2]: Active
GI50 at 72 h [3]: 1800 nM
GI50 (NCI-H2228): 28 nM
inhibition [4]: Active
Activity (NCI-H1975 [5]): Active
GI50 (PC-9): 15 nM
half-life [6]: 105 min
IC50 [7]: 9.8 nM
GI50 (A549): 5.6 µM
Activity (NCI-H3122 [8]): Active
Cmax [9]: 1490 ng/mL
TGI (NCI-H1975 [10]): Dose-dependent effect
IC50 [11]: 3.6 nM
Activity (NCI-H1975 [12]): Dose-dependent effect
AUC(0-inf) [13]: 1300 ng·h/mL
inhibition [14]: Active
GI50 [15]: 8.5 nM
inhibition [16]: Active
IC50 [17]: 1 nM
inhibition [18]: inactive
GI50 at 72 h [19]: 3.5 µM
inhibition in vivo at 40 mg/kg (NCI-H3122 [20]): 78.4%
inhibition [21]: inactive
bioavailability [22]: 16.1%
GI50 [23]: 230 nM
